TCR-CD3 inh = blocks the human TCR-CD3 interaction | inhibition, % at 9.4 µM | TAMRA-labeled TCR probe fluorescence, biochemical | 360,000 compounds, 0.37% hits | AID 651800; in the data active = inhibition above about 19%;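 also: recombinant mutant TCR 2C K166C tagged with TAMRA read by polarization; 0% = receptor in buffer alone and 100% = receptor with positive control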
Tn7 DDE FP = DD(E)-Tn7 binding inhibition, primary FP screen; P02675; AID 720508; inhibition, % at 8.3 µM; FP displacement of FITC-Tn7 peptide from fibrin DD(E); 0% = median of compound wells per plate; 370,000 compounds, 0.13% hits;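 active = inhibition above the mean of compounds falling within the control limits plus 3 SD of them, cut at about 14% in these data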;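 also: 0% = plate median of compound wells and 100% = 10 µM Aha-Tn7 peptide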
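Test system: human clot-derived fibrin DD(E) complex / Quantity: 2 µM final DD(E) protein / Incubation: 10 min plus 3 h, room temperature / Measured by: fluorescence polarization / Benchmarks: high control of 10 µM Aha-Tn7 peptide / Replicates: singlicate testing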
HTRA1 inhibitor = inhibitors of human serine peptidase HTRA1; Q92743; recombinant HTRA1, FP-rhodamine activity-based probe, fluorescence polarization; inhibition, % at 5.96 µM; 340,000 compounds, 0.5% hits; AID 504803; in the data active = inhibition above about 36%;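 also: 0% = enzyme with DMSO and 100% = wells lacking enzyme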
DDE Tn6 FP inh = DD(E)-Tn6 binding inhibition, primary FP screen; Fibrin DD(E) TRITC-Tn6 fluorescence polarization displacement; inhibition, % at 8.3 µM; 370,000 compounds, 0.21% hits; AID 720509;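 active = inhibition above a per-campaign cutoff: mean of compounds within control limits plus 3 SD, cut at about 15% in these data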;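 also: 0% = median of all compound wells on the plate and 100% = blocking peptide control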
mABHD4 FP = inhibitors of mouse ABHD4; purified mABHD4, FP-Rh probe fluorescence polarization; Q8VD66; inhibition, % at 8.92 µM; 370,000 compounds, 0.54% hits;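 active = inhibition exceeding the mean over every tested compound plus 3 SD, cut at about 30% in these data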;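 also: 0% = plate median of compound wells and 100% = S159A mutant with DMSO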
Target sequence (Q8VD66 whole entry, looked up): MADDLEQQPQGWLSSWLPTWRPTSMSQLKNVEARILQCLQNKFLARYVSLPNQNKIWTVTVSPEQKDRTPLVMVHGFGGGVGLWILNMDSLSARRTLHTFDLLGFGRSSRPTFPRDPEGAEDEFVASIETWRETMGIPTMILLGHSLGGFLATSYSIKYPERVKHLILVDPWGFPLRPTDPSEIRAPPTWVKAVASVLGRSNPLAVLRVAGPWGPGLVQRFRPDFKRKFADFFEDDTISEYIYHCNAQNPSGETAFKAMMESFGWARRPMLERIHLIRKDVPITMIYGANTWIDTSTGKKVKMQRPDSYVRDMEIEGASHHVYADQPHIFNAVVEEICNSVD
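Assay system: Wild-type mouse ABHD4 protein | Medium: HEPES pH 7.0 buffer, 150 mM NaCl, 0.01% Pluronic F-127 | Incubation: Enzyme–compound pre-incubation 45 min, then probe 60 min, both 25 °C | Technique: Fluorescence polarization with parallel and perpendicular emission, 525/598 nm | Evaluation: % inhibition of FP-Rh probe binding versus controls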
Active calls of the source: *; x = no result given. Sampled rows, rich in hits. Any-hit rate of the full collection: about 1.3%.

SMILES	TCR-CD3 inh	Tn7 DDE FP	HTRA1 inhibitor	DDE Tn6 FP inh	mABHD4 FP
COc1cc(/C=C2\SC(=O)N(c3ccc(Cl)cc3)C2=O)cc([N+](=O)[O-])c1O	-4.2	-1.9	10.3	-1.6	37.4*
CN(C)c1ccc(NC(=O)C2C3C=CC(C3)C2C(=O)O)cc1 (stereo unspecified)	32.7*	-7.1	34.8	3.0	34.5*
Cn1c(=O)c2[nH]c(-c3ccccc3Cl)c(O)c2n(C)c1=O	8.7	11.7	5.7	5.5	-2.0
O=C(Cn1nc2ccccc2n1)N/N=C/c1cc(Cl)cc([N+](=O)[O-])c1O	55.7*	5.6	15.3	-0.4	9.2
Nn1c(SCc2ccc(Br)cc2)nnc1-c1ccccn1	6.4	7.1	1.2	-1.0	-2.7
CC1(C)Cc2c(c(-c3ccco3)nc3sc4c(NCCO)ncnc4c23)CO1	10.2	-0.5	-4.7	0.9	-15.7
COc1cccc2c1C(=O)c1c(O)c3c(c(O)c1C2=O)C[C@@](O)(C(=O)CO)C[C@@H]3O[C@H]1C[C@H](N)[C@@H](O)[C@H](C)O1	x	x	68.8*	x	x
CCOC(=O)/C=C(\C)Sc1cc(O)c2ccccc2c1O	-7.8	-1.9	20.4	-70.5	33.8*
c1ccc(CC2CCN(c3nc4ccccc4n4nnnc34)CC2)cc1	32.6*	1.9	-6.6	3.6	3.1
Cc1ccc(Nc2nc(N)nc(N)c2N=O)cc1Cl	-6.9	4.7	x	1.1	7.9
CCOC(=O)Nc1ccc2c(c1)C(=NNC(=S)NC)c1ccccc1-2	-0.4	14.9*	-55.7	2.4	-7.6
CN1CC(c2ccccc2)C2(SC(=S)N(Cc3ccco3)C2=O)C12C(=O)Nc1ccccc12 (stereo unspecified)	5.9	14.8*	-21.1	1.6	-15.4
CCOC(=O)c1c(NC(C)=O)sc2c(O)cccc12	-1.1	-2.8	-0.3	-3.5	-5.4
Cc1cc(OCC(=O)OCC(=O)N2CCc3ccccc3C2)ccc1Cl	8.2	3.4	3.7	-4.8	0.5
CNS(=O)(=O)c1ccc(NC(=O)C2c3ccccc3Oc3ccccc32)cc1	-8.4	6.4	-6.4	1.8	-0.2
O=C(NCc1cc(C(F)(F)F)ccc1Cl)c1cccc2c1C(=O)c1ccc(N3CCC(Cc4ccccc4)CC3)cc1S2(=O)=O	x	x	-0.8	x	x
CN(C)c1ccc(N2C(=O)CSC2=S)cc1	-46.0	-7.4	19.3	-2.1	28.8
FC(F)(F)c1cccc(N2CCCCC2)c1	5.1	-11.5	x	0.4	2.6
COc1ccc(C(=O)Oc2c(CN3CCOCC3)cc(Cl)c3cccnc23)cc1	-2.6	-7.2	39.7*	4.8	4.9
COc1ccc(/C=N/NC(=O)c2nnn(-c3nonc3N)c2-c2cccc(OC)c2)cc1	-8.1	9.4	-11.2	0.8	-5.2
Nc1ccc(C(=O)OCCc2ccccc2)cc1	8.1	-2.0	-7.0	-0.1	-6.3
COc1ccc(C(=O)N/N=C/c2cc3ccccc3[nH]c2=S)cc1	29.5*	-3.8	33.0	-2.4	5.7
Cc1ccc(N2C(=O)CC(NNC(=O)c3cccc(S(=O)(=O)N4CCCC4)c3)C2=O)cc1 (stereo unspecified)	-4.1	11.7	-0.8	-1.7	1.2
CCCc1ccc(-c2cc(NC(=O)Cc3c(C)[nH]c4ccccc34)ccc2N(C)c2cccnc2)cc1	-3.1	-1.7	x	-3.1	37.2*
CC(=O)c1ccc(NC(=O)c2ccc3nc(-c4ccco4)c(-c4ccco4)nc3c2)cc1	x	x	38.9*	x	x
SMILES	TCR-CD3 inh	Tn7 DDE FP	HTRA1 inhibitor	DDE Tn6 FP inh	mABHD4 FP
O=c1[nH][nH]c2c(N=Cc3ccccc3O)ccc(F)c12	x	x	46.6*	x	x
C/C(CC(=O)Nc1cc(C)ccn1)=N\NC(=O)c1cccc(C)c1O	35.4*	3.3	33.0	-4.6	11.2
CNc1nc(NCCOc2ccccc2Cl)c2sccc2n1	-5.6	-4.4	x	-6.6	7.1
CCC(=O)OC1(C)C(=O)C=C2C=C(c3ccsc3)OC=C2C1=O (stereo unspecified)	x	x	48.1*	x	x
CCCCNC(=O)NS(=O)(=O)c1ccc(NC(=O)CCC(=O)c2cccs2)cc1	-0.3	-3.3	-5.5	-8.2	3.3
O=C(NCCCc1ccccc1)C(=O)NCC1OCCN1S(=O)(=O)c1ccc(F)cc1 (stereo unspecified)	3.9	8.2	-2.9	8.2	0.2
C[C@H](CO)N1C[C@H](C)[C@@H](CN(C)S(=O)(=O)c2ccc(F)cc2)Oc2ccc(NC(=O)Nc3ccccc3)cc2C1=O	2.3	1.6	-20.6	4.1	-15.1
COc1ccc2c(c1)c(=O)oc1c(C)c(OCc3cc(C(=O)O)oc3C)ccc12	5.7	-1.7	-8.1	3.1	31.9*
O=C(Nc1cccc(Cl)c1)Nc1cc(S(=O)(=O)N2CCCCC2)ccc1Cl	84.8*	4.7	-141.9	55.1*	-170.2
Cc1ccc(Nc2nc(-c3c(C)nc4ccccn34)cs2)cc1	-6.1	9.6	20.2	-3.8	34.9*
Cc1cc(C)c(S(=O)(=O)/N=C2/C=C(Sc3ncn[nH]3)C(=O)c3ccccc32)cc1C	5.8	1.9	22.1	-0.5	42.8*
CC1CCc2c(sc(NC(=O)CCc3nc4ccccc4c(=O)[nH]3)c2C#N)C1 (stereo unspecified)	-0.1	1.0	-2.0	0.6	0.3
Nc1[nH]n2c(=O)cc(-c3ccccc3)nc2c1N=Nc1ccccc1	-7.7	4.6	6.2	-5.9	8.2
COCCn1c(N)c(N(Cc2ccccc2)C(=O)COc2ccc(F)cc2Cl)c(=O)[nH]c1=O	3.1	-2.3	5.4	-7.8	3.5
Cc1ccc(C)c(N2C(=N)S/C(=C\c3ccc(-c4ccccc4C(=O)O)o3)C2=O)c1	-3.2	4.1	-13.1	-7.8	33.9*
COc1cccc2sc(Nc3nc(-c4cc5ccccc5oc4=O)cs3)nc12	19.0*	-2.8	-20.6	-4.0	2.2
CCOC(=O)c1c(NC(C)=O)sc2c(O)c(Br)cc(Br)c12	9.3	8.3	0.2	4.0	36.2*
CSc1ccc(/C=C/C(=O)c2ccc(NC(=O)Cc3ccccc3)cc2)cc1	51.0*	2.8	-54.2	-3.8	-11.4
Cc1cc2nc(-c3ccc(SCC(=O)Nc4ccc(S(=O)(=O)NC5CC5)cc4)nc3)[nH]c2cc1C	7.5	-6.0	-97.8	28.6*	-113.9
OCC1N=C(c2ccccn2)OC1c1ccccc1 (stereo unspecified)	-2.4	4.4	1.5	4.0	-5.0
CCCc1c(C)[nH]c2ccc(C(=O)O)cc2c1=S	26.8*	-3.5	-47.5	5.4	-18.1
O=C(Nc1ccc(N2CCOCC2)cc1)c1ccc2nc(-c3ccco3)c(-c3ccco3)nc2c1	0.4	5.6	0.2	-0.8	11.6
Nc1ccc(C(=O)N/N=C/c2sc(N3CCOCC3)nc2-c2ccccc2)cc1	-2.4	-7.3	10.7	0.2	13.8
Cc1ccc(NC(=S)/C(C#N)=C2/Nc3ccccc3S2)cc1	7.2	2.2	1.4	-4.7	63.4*
Cc1cc(O)c(Sc2ncn[nH]2)cc1NS(=O)(=O)c1ccc(Cl)cc1	2.1	-2.5	5.2	-6.3	3.1
CCCn1c(SCC(=O)NC2CCCC2)nc2c1c(=O)n(C)c(=O)n2C	5.9	1.2	1.5	2.3	3.4
COc1ccc(-c2nc3cc(C)ccn3c2NCC2CCCO2)cc1OC (stereo unspecified)	4.9	-3.7	1.9	0.1	6.9
